In the library only some 3.5% were active in any assay of this set; here they are far more common.
MrgX1 antag = antagonists of human MrgX1 receptor; B-score at 10 µM; Q96LB2; MRGX1-HEK293 calcium flux, Fluo-4, BAM8-22 antagonism; active compounds read low; actives 1.3% (n = 310,000); AID 588676;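 active means calcium-response B-score plate-corrected more than 3 library SD below zero, starting fluorescence within 5 deviations, no agonist response on first addition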;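 further: peak minus trough fluorescence over baseline after final BAM8-22 challenge near maximal dose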
Target sequence (Q96LB2 whole entry, looked up): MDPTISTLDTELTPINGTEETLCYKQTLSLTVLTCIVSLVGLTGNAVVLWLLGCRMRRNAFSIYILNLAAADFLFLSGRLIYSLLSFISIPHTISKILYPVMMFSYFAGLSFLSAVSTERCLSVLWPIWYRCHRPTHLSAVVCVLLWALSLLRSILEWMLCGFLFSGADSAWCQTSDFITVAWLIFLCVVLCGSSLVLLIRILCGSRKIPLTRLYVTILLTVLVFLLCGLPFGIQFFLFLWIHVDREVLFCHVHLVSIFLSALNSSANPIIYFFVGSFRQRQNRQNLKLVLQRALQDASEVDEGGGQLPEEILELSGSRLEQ
MrgX1 ag = human MrgX1 receptor agonism, primary screen; MrgX1-HEK293 cells, Fluo-4 calcium fluorescence, agonist mode; active compounds read high; actives 0.44% (n = 310,000); B-score at 10 µM; Q96LB2;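 active means calcium response B-score plate-corrected fluorescence ratio at least 3 library SD, with starting fluorescence B-score inside 5 SD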
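Material: MrgX1-expressing HEK293 cells; input: 15,000 cells per well; doses: test compound given as first of three sequential additions; schedule: overnight plating before 1 h dye loading; technique: Fluo-4 NW calcium-flux fluorescence, kinetic read; evaluation: baseline-normalised fluorescence change ratio, B-scored; control set: plate-wise positive and negative controls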
MrgX1 PAM = human MrgX1 positive allosteric modulation, primary screen; Q96LB2; MrgX1-HEK293, Fluo-4 calcium flux, FDSS; active compounds read high; B-score at 10 µM; actives 0.63% (n = 310,000); AID 588675;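 active means plate-corrected calcium response at least 3 library SD above typical, normal starting fluorescence, not activating the receptor alone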;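 further: compound read alongside a low EC10 to EC30 dose of BAM8-22 agonist; peak minus trough fluorescence over baseline measured at the second addition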
RGS4 pot = RGS4 potentiation or activation. HEK293 M3R/inducible RGS4, carbachol calcium flux Fluo4; active compounds read low. B-score at 10 µM. actives 0.92% (n = 310,000);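 active means B-score of the integrated calcium signal more than 4 SD below the library mean, with starting fluorescence not abnormally high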;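 further: negative B-score means reduced calcium response which marks RGS4 activation or potentiation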
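Material: M3R-expressing HEK293 line, RGS4 induced by doxycycline | Schedule: Overnight RGS4 induction, 30 min dye load 37 °C, 20 min compound RT | Measured by: Fluo4 fluorescence kinetic imaging of calcium | Read-out: Integrated calcium ratio converted to B score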
RGS4 block = inhibitors of human RGS4 | P49798 | HEK293 M3R/RGS4 inducible, Fluo-4 calcium flux; active compounds read high; triggered by carbachol at its EC20 | B-score at 10 µM | actives 0.45% (n = 310,000);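 active means B-score, a plate-corrected calcium signal, over three deviations above library mean, with baseline fluorescence within five deviations of library mean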;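 further: RGS4 expression induced by doxycycline in cells with stable M3 receptor; B-score is computed from the integrated fluorescence ratio over baseline after carbachol; higher B-score means a larger calcium signal and so more RGS4 inhibition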
Target sequence (P49798 whole entry, looked up): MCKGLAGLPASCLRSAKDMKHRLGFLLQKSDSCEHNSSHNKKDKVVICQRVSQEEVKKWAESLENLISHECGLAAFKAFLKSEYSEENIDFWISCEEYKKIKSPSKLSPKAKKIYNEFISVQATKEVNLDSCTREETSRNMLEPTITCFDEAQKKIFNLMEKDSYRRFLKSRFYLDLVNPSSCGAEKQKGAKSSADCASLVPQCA
MrgX1 ag confirm = confirmation of human MrgX1 receptor agonists; actives 78% (n = 600); shares compounds with MrgX1 ag; MrgX1-HEK293, Fluo-4 calcium fluorescence, FDSS; activation, % at 10 µM;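 active means calcium signal rise, corrected for plate position, at least 3 library SD high, with starting brightness within 5 such deviations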
HEK293 Ca flux = MrgX1 antagonist counter-screen hit in parental HEK293 cells; shares compounds with MrgX1 antag; Fluo-4 calcium fluorescence, FDSS; fluorescence ratio F(max-min)/F0 at 10 µM; actives 2% (n = 4,000); AID 624111;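 active means duplicate-averaged calcium fluorescence ratio at least three times the standard deviation of buffer wells, a nonspecific response in parental cells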
HEK293 Ca counter = activity in parental HEK293 cells without MrgX1; shares compounds with MrgX1 antag; parental HEK293 calcium flux, Fluo-4 fluorescence ratio; active compounds read high; fluorescence ratio F(max-min)/F0 at 10 µM; actives 0.4% (n = 4,000); AID 624114;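 active means calcium fluorescence ratio, averaged over duplicates, at least 3 SD of the buffer-well ratio, meaning a nonspecific response in receptor-free cells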;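 further: untransfected parental HEK293 lacking MrgX1 used as counterscreen for MrgX1 allosteric activators; fluorescence change taken during the second addition on a kinetic imager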
HEK293 Ca cntr2 = counter-screen for MrgX1 activators: effect in parental HEK293 cells; actives 8.7% (n = 4,000); shares compounds with MrgX1 antag; Fluo-4 calcium fluorescence (FDSS); active compounds read high; AID 624115; fluorescence ratio F(max-min)/F0 at 10 µM;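 active means calcium fluorescence ratio at least three times the spread of buffer wells, meaning a non-specific response in parental cells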
Starred values were filed as active, the others as inactive; i = inactive; / = no result given.

SMILES | MrgX1 antag | MrgX1 ag | MrgX1 PAM | RGS4 pot | RGS4 block | MrgX1 ag confirm | HEK293 Ca flux | HEK293 Ca counter | HEK293 Ca cntr2
Cc1[nH][nH]c(=O)c1C(c1ccc(-c2cccc(Cl)c2)o1)c1c(C)[nH][nH]c1=O | i | 29* | i | i | i | 198.2%* | i | i | 55.6*
CCOc1ccc(Br)cc1S(=O)(=O)Nc1ncn[nH]1 | i | 31.7* | i | i | i | i | i | i | i
Cc1ccc(S(=O)(=O)NCCSc2nnnn2-c2ccccc2)cc1 | i | i | i | i | i | / | / | / | /
N#Cc1nc(-c2cccs2)oc1NCc1ccccc1 | i | i | i | i | i | / | / | / | /
Cc1ccc(-c2n[nH]c(=O)c3ccccc23)cc1S(=O)(=O)Nc1ccccc1 | i | 29.8* | i | i | i | 205.6%* | i | i | 45.1*
COc1ccc(S(=O)(=O)CC(=O)c2cc3cc(Br)ccc3oc2=O)cc1 | i | 70.3* | i | i | i | 325.9%* | i | i | 61.4*
O=C(NC1=NCCS1)c1cc(-c2ccc(F)cc2)nc2ccccc12 | i | i | i | i | i | / | / | / | /
CCc1ccc(C(C)NC(=S)NC2CCCCC2)cc1 (centres undefined) | i | i | i | i | i | / | / | / | /
COc1cccc(NC(=O)CN(C)C(=O)c2cc(-c3ccccc3)nc3ccccc23)c1 | i | i | i | i | i | / | / | / | /
O=C1/C(=C/c2ccccc2)Nc2ccccc21 | i | 128* | i | i | i | i | 0.409* | i | 224*
Cc1cc(C)nc(/N=C(\N)Nc2ccc(SC(F)F)cc2)n1 | i | 57* | i | i | i | 443.8%* | i | i | 97.7*
CC(C)n1c(-c2ccc(N(C)C)cc2)nc2ccccc21 | i | 30.5* | i | / | / | 162.2%* | i | i | i
CCOC(=O)C(=O)/C(=C\N(C)C)c1onc(-c2ccccc2Cl)c1C(=O)OC | i | i | i | i | i | / | / | / | /
COc1ccc(Nc2nc(C)nc3c2oc2ccccc23)c(OC)c1 | i | i | i | i | i | / | / | / | /
Cc1nc(C)c(-c2csc(Nc3cccc(O)c3)n2)s1 | i | i | i | i | i | / | / | / | /
N#CCn1c(CCl)nc2ccccc2c1=O | i | 42.3* | i | i | i | 198.2%* | i | i | i
COc1ccc(OC)c(NC(=O)Nc2c(O)ccc3ccccc23)c1 | i | 28.9* | i | i | i | i | i | i | i
O=C(CCn1c2c(c3ccccc31)CCCC2)NNC(=O)c1ccc(Cl)c([N+](=O)[O-])c1 | i | i | i | i | i | / | / | / | /
O=C(NNC(=S)NC(=O)C12CC3CC(CC(C3)C1)C2)c1ccncc1 | i | 117* | i | i | i | 600.4%* | i | i | 121*
Cc1[nH]nc(-c2ccc(O)cc2O)c1Oc1ccccc1 | i | 28.2* | i | i | i | 179.3%* | i | i | i
O=C(Nc1c(F)cccc1F)c1cnc(N2CCN(c3ccccn3)CC2)c2ccccc12 | i | i | i | i | i | / | / | / | /
COc1cc(/C=C/C(=O)CC(=O)/C=C/c2ccc(O)c(OC)c2)ccc1O | i | 143* | i | i | i | i | 0.0325* | i | 212*
CCOc1ccc(CSC(=N)N)cc1Cl | i | 33* | i | i | i | 179.3%* | i | i | i
O=C(NC(=S)NNC(=O)c1cccs1)c1ccc(Br)o1 | i | 100* | i | i | i | 710.5%* | i | i | 137*
COc1cccc(-c2nnc(SCC(=O)NCc3ccc4c(c3)OCO4)n2Cc2ccco2)c1 | i | i | i | i | i | / | / | / | /
SMILES | MrgX1 antag | MrgX1 ag | MrgX1 PAM | RGS4 pot | RGS4 block | MrgX1 ag confirm | HEK293 Ca flux | HEK293 Ca counter | HEK293 Ca cntr2
COC(=O)C/C=C/[C@@H](C)[C@@H](/C=N/OC[C@H]1O[C@H](c2ccccc2)C=C[C@@H]1Oc1ccc(OC)cc1)NS(=O)(=O)c1ccc(C)cc1 | / | / | / | i | i | / | / | / | /
Cn1c(SCC(=O)Nc2ccc(C(N)=O)cc2)nc2c(c1=O)SCC2 | i | i | i | i | i | / | / | / | /
Cc1cc(CSC(=N)N)c(CSC(=N)N)cc1C | i | 91.1* | i | i | i | 246.4%* | i | i | i
Cc1ccccc1OCc1nc2ccccc2c(=O)n1/N=C/c1c[nH]c2ccccc12 | i | i | i | i | i | / | / | / | /
CCC(C)n1c(=N)c(C#N)cc2c(=O)n3ccccc3nc21 (centres undefined) | i | 26.5* | i | i | i | i | i | i | i
Cc1cccc(C)c1N=C1SC(CC(=O)Nc2c(C)cccc2C)C(=O)N1CCc1ccccn1 (centres undefined) | i | i | i | i | i | / | / | / | /
Cc1ccccc1C(=O)NNC(=S)NC(=O)c1cccs1 | i | 79.4* | i | i | i | 651.3%* | i | i | 130*
c1ccc(Cn2cc(CNc3ccccc3)nn2)cc1 | i | i | i | i | i | / | / | / | /
CC(=O)c1ccc(OC(C)C)c(CSC(=N)N)c1 | i | 38* | i | i | i | 198.8%* | i | i | i
CCOc1ccc(N(CC(=O)NCC2CCCO2)S(=O)(=O)c2ccc(OC)c(OC)c2)cc1 (centres undefined) | i | i | i | i | i | / | / | / | /
COc1cc(C(=O)N/N=C(\Cc2ncc[nH]2)c2ccccc2)cc(OC)c1OC | i | i | i | i | i | / | / | / | /
CCCc1ncc(C(O)c2cccc3ccccc23)n1C (centres undefined) | i | i | i | i | i | / | / | / | /
COC(=O)c1cn(C(=O)OC)c2ccccc12 | i | i | i | i | i | / | / | / | /
COC(=O)Cc1nc(NC(=O)c2cccs2)sc1C | i | 28.1* | i | i | i | 149.5%* | i | i | i
Cc1ccc(-c2csc3ncn(CC(=O)N4CCOCC4)c(=O)c23)cc1C | i | 32.2* | i | i | i | 134.7%* | i | i | i
